From ChEMBL document CHEMBL1914423, “New imidazo[2,1-b]thiazole derivatives: synthesis, in vitro anticancer evaluation, and in silico studies” (Eur J Med Chem, 2011)

Assays:
Format in all cases: functional
MDA-MB-231 = test: Anticancer activity against human MDA-MB-231 cells assessed as cell growth at 10^-5 M after 48 hrs by SRB assay; conditions: MDA-MB-231, 48 h, read-out: Activity
In short: (§1)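 NCI-60 single-dose screen at one concentration. Cells grown in RPMI 1640 with 5% FBS and 2 mM L-glutamine, plated at 5000–40,000 cells/well, and pre-incubated 24 h at 37 °C in 5% CO2 before DMSO-dissolved drug was added. Cells fixed with TCA, SRB-stained, absorbance read at 515 nm. Percent growth calculated against time-zero and untreated control plates.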

RXF 393 = test: Anticancer activity against human RXF393 cells assessed as cell growth at 10^-5 M after 48 hrs by SRB assay; conditions: RXF 393, 48 h, read-out: Activity
A549 = test: Anticancer activity against human A549 cells assessed as cell growth at 10^-5 M after 48 hrs by SRB assay; conditions: A549, 48 h, read-out: Activity; in short: as §1
U-251 = test: Anticancer activity against human U251 cells assessed as cell growth at 10^-5 M after 48 hrs by SRB assay; conditions: U-251, 48 h, read-out: Activity
In short: (§2)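 NCI-60 single-dose screen: cells in RPMI 1640 with 5% FBS and 2 mM L-glutamine, plated at 5000–40,000 cells/well by doubling time, and preincubated 24 h at 37 °C. Compound given at one concentration from DMSO stock. Cells TCA-fixed and SRB-stained, absorbance at 515 nm. Percent growth relative to time-zero and untreated controls; inhibition % = 100 − growth %.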

SK-MEL-28 = test: Anticancer activity against human SK-MEL-28 cells assessed as cell growth at 10^-5 M after 48 hrs by SRB assay; conditions: SK-MEL-28, 48 h, read-out: Activity
UACC-62 = test: Anticancer activity against human UACC62 cells assessed as cell growth at 10^-5 M after 48 hrs by SRB assay; conditions: UACC-62, 48 h, read-out: Activity; in short: as §2
M14 = test: Anticancer activity against human M14 cells assessed as cell growth at 10^-5 M after 48 hrs by SRB assay; conditions: M14, 48 h, read-out: Activity; in short: as §1
HOP-62 = test: Anticancer activity against human HOP62 cells assessed as cell growth at 10^-5 M after 48 hrs by SRB assay; conditions: HOP-62, 48 h, read-out: Activity; in short: as §1
DU-145 = test: Anticancer activity against human DU145 cells assessed as cell growth at 10^-5 M after 48 hrs by SRB assay; conditions: DU-145, 48 h, read-out: Activity; in short: as §1
ACHN = test: Anticancer activity against human ACHN cells assessed as cell growth at 10^-5 M after 48 hrs by SRB assay; conditions: read-out: Activity; in short: as §1
OVCAR-4 = test: Anticancer activity against human OVCAR4 cells assessed as cell growth at 10^-5 M after 48 hrs by SRB assay; conditions: OVCAR-4, 48 h, read-out: Activity
MDA-MB-468 = test: Anticancer activity against human MDA-MB-468 cells assessed as cell growth at 10^-5 M after 48 hrs by SRB assay; conditions: MDA-MB-468, 48 h, read-out: Activity
SF-539 = test: Anticancer activity against human SF539 cells assessed as cell growth at 10^-5 M after 48 hrs by SRB assay; conditions: SF-539, 48 h, read-out: Activity
OVCAR-3 = test: Anticancer activity against human OVCAR3 cells assessed as cell growth at 10^-5 M after 48 hrs by SRB assay; conditions: OVCAR-3, 48 h, read-out: Activity
HCT-116 = test: Anticancer activity against human HCT116 cells assessed as cell growth at 10^-5 M after 48 hrs by SRB assay; conditions: HCT-116, 48 h, read-out: Activity; in short: as §1
NCI-H460 = test: Anticancer activity against human NCI-H460 cells assessed as cell growth at 10^-5 M after 48 hrs by SRB assay; conditions: NCI-H460, 48 h, read-out: Activity
MOLT-4 = test: Anticancer activity against human MOLT4 cells assessed as cell growth at 10^-5 M after 48 hrs by SRB assay; conditions: MOLT-4, 48 h, read-out: Activity
NCI-H522 = test: Anticancer activity against human NCI-H522 cells assessed as cell growth at 10^-5 M after 48 hrs by SRB assay; conditions: NCI-H522, 48 h, read-out: Activity
EKVX = test: Anticancer activity against human EKVX cells assessed as cell growth at 10^-5 M after 48 hrs by SRB assay; conditions: read-out: Activity; in short: as §1
HCC 2998 = test: Anticancer activity against human HCC2998 cells assessed as cell growth at 10^-5 M after 48 hrs by SRB assay; conditions: HCC 2998, 48 h, read-out: Activity; in short: as §1
SN12C = test: Anticancer activity against human SN12C cells assessed as cell growth at 10^-5 M after 48 hrs by SRB assay; conditions: read-out: Activity
LOX IMVI = test: Anticancer activity against human LOXIMVI cells assessed as cell growth at 10^-5 M after 48 hrs by SRB assay; conditions: read-out: Activity; in short: as §1
BT-549 = test: Anticancer activity against human BT549 cells assessed as cell growth at 10^-5 M after 48 hrs by SRB assay; conditions: BT-549, 48 h, read-out: Activity; in short: as §1
COLO 205 = test: Anticancer activity against human COLO205 cells assessed as cell growth at 10^-5 M after 48 hrs by SRB assay; conditions: COLO 205, 48 h, read-out: Activity; in short: as §1
SNB-75 = test: Anticancer activity against human SNB75 cells assessed as cell growth at 10^-5 M after 48 hrs by SRB assay; conditions: SNB-75, 48 h, read-out: Activity; in short: as §2
NCI-H23 = test: Anticancer activity against human NCI-H23 cells assessed as cell growth at 10^-5 M after 48 hrs by SRB assay; conditions: NCI-H23, 48 h, read-out: Activity
HL-60(TB) = test: Anticancer activity against human HL-60(TB) cells assessed as cell growth at 10^-5 M after 48 hrs by SRB assay; conditions: HL-60, 48 h, read-out: Activity
In short: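 NCI-60 single-dose screen. Cells in RPMI 1640 with 5% FBS and 2 mM L-glutamine were plated at 5000–40,000 cells/well and preincubated 24 h at 37 °C before one compound concentration. Time-zero plates were TCA-fixed at drug addition. For suspension cells, settled cells were fixed with cold TCA, then SRB-stained and read at 515 nm. Percent growth was calculated from time-zero, control and treated absorbances.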

Compound	growth at 10 µM (MDA-MB-231) [%]	growth at 10 µM (RXF 393) [%]	growth at 10 µM (A549) [%]	growth at 10 µM (U-251) [%]	growth at 10 µM (SK-MEL-28) [%]	growth at 10 µM (UACC-62) [%]	growth at 10 µM (M14) [%]	growth at 10 µM (HOP-62) [%]	growth at 10 µM (DU-145) [%]	growth at 10 µM (ACHN) [%]	growth at 10 µM (OVCAR-4) [%]	growth at 10 µM (MDA-MB-468) [%]	growth at 10 µM (SF-539) [%]	growth at 10 µM (OVCAR-3) [%]	growth at 10 µM (HCT-116) [%]	growth at 10 µM (NCI-H460) [%]	growth at 10 µM (MOLT-4) [%]	growth at 10 µM (NCI-H522) [%]	growth at 10 µM (EKVX) [%]	growth at 10 µM (HCC 2998) [%]	further results
COc1cccc(-c2nc3sccn3c2-c2ccnc(NCCNC(=O)c3ccc(N4CCOCC4)c(C(F)(F)F)c3)n2)c1	94.2	78.5	76.2	87.2	89.5	41.3	62.1	99.4	111	70.6	102	90.5	79	93.8	82.6	77.7	50.8	60.6	74.1	93.3	growth at 10 µM (SN12C): 91.7%; growth at 10 µM (LOX IMVI): 73.5%; growth at 10 µM (BT-549): 74.8%; growth at 10 µM (COLO 205): 69%; growth at 10 µM (SNB-75): 82.5%; growth at 10 µM (NCI-H23): 102%; growth at 10 µM (HL-60(TB)): 85.2%
COc1cccc(-c2nc3sccn3c2-c2ccnc(NCCNC(=O)c3cc(N4CCOCC4)cc(C(F)(F)F)c3)n2)c1	80.4	72.6	82.2	100	88.2	50.9	65.3	112	94.6	80.1	107	98.1	101	96.3	75.6	95.6	60	69.5	84.8	98.7	growth at 10 µM (SN12C): 89.3%; growth at 10 µM (LOX IMVI): 79.2%; growth at 10 µM (BT-549): 81.1%; growth at 10 µM (COLO 205): 73.3%; growth at 10 µM (SNB-75): 72.2%; growth at 10 µM (NCI-H23): 110%; growth at 10 µM (HL-60(TB)): 113%
O=C(NCCNc1nccc(-c2c(-c3cccc(O)c3)nc3sccn23)n1)c1cccc(C(F)(F)F)c1	76.2	79.9	71.3	84.8	38.5	3.21	17.5	114	91.4	66	117	70.5	100	89.8	74.3	85.7	61.5	48.5	91.6	117	growth at 10 µM (SN12C): 83.2%; growth at 10 µM (LOX IMVI): 53.4%; growth at 10 µM (BT-549): 88%; growth at 10 µM (COLO 205): 71.1%; growth at 10 µM (SNB-75): 73.8%; growth at 10 µM (NCI-H23): 81%; growth at 10 µM (HL-60(TB)): 95.5%
O=C(NCCNc1nccc(-c2c(-c3cccc(O)c3)nc3sccn23)n1)c1cc(C(F)(F)F)cc(C(F)(F)F)c1	101	107	92.5	105	61.8	27.5	38.2	118	114	88.3	129	101	113	108	102	107	87.7	97.6	103	129	growth at 10 µM (SN12C): 102%; growth at 10 µM (LOX IMVI): 90.7%; growth at 10 µM (BT-549): 108%; growth at 10 µM (COLO 205): 59.8%; growth at 10 µM (SNB-75): 87.7%; growth at 10 µM (NCI-H23): 119%; growth at 10 µM (HL-60(TB)): 123%
O=C(NCCNc1nccc(-c2c(-c3cccc(O)c3)nc3sccn23)n1)c1ccc(N2CCOCC2)c(C(F)(F)F)c1	64.9	57.6	64.1	82	42.8	5.88	19.1	96.7	94.9	60.8	105	50.2	77.8	89.1	60.2	66.9	57	74.4	74	106	growth at 10 µM (SN12C): 76%; growth at 10 µM (LOX IMVI): 42.2%; growth at 10 µM (BT-549): 53.8%; growth at 10 µM (COLO 205): 43.4%; growth at 10 µM (SNB-75): 58%; growth at 10 µM (NCI-H23): 85.4%; growth at 10 µM (HL-60(TB)): 113%
O=C(NCCNc1nccc(-c2c(-c3cccc(O)c3)nc3sccn23)n1)c1cc(N2CCOCC2)cc(C(F)(F)F)c1	74.2	77.8	88.6	105	44.5	8.5	22.4	136	110	79.4	133	94.8	101	107	78.8	96.2	68.5	78.6	88.6	109	growth at 10 µM (SN12C): 89.8%; growth at 10 µM (LOX IMVI): 52.3%; growth at 10 µM (BT-549): 84.8%; growth at 10 µM (COLO 205): 32.7%; growth at 10 µM (SNB-75): 83.2%; growth at 10 µM (NCI-H23): 106%; growth at 10 µM (HL-60(TB)): 102%
